According to ChEMBL document CHEMBL1153770, “Chemical constituents of Heteroplexis micocephala” (J Nat Prod, 2009):
Active and inactive are the calls of the source. The rule behind the calls is not given here.

How the values were obtained:
[1] = tested on: Human immunodeficiency virus 1; experiment: Antiviral activity against HIV1 NL4-3 co-transfected with VSV glycoprotein plasmid in human 293T cells after 48 hrs by luciferase reporter gene assay; assay type: functional, organism-based
Outline: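 Env-deficient pNL4-3.luc.R-E- HIV-1 vector pseudotyped with VSV-G, made by co-transfecting 293T cells, quantified by p24 ELISA and diluted to 0.2 ng p24/mL. Target 293T cells were seeded at 6 × 10^4 per well one day before infection. Compounds were preincubated with cells 15 min before adding virus, with a solvent-only blank. Cells were lysed 48 h post-infection.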

[2] = species: Rattus norvegicus; experiment: Antiinflammatory activity in rat PMNCs assessed as inhibition of platelet activating factor-induced beta-glucuronidase release at 10 uM treated 15 mins before PAF challenge after 10 mins; assay type: functional
[3] = tested on: Liver microsomes; experiment: Antioxidant activity in rat liver microsomes assessed as inhibition of Fe(2+)-cystine-induced lipid peroxidation at 10 uM pretreated for 15 mins before Fe2+ challenge after 15 mins by TBA assay; assay type: functional; settings: Microsome
[4] = biological target: T1, Tyrosine-protein phosphatase non-receptor type 1 (Homo sapiens) (UniProt P18031); experiment: Inhibition of GST-tagged human recombinant PTP1B assessed as paranitrophenol accumulation at 10 uM after 10 mins by spectrophotometry
T1 sequence (whole entry): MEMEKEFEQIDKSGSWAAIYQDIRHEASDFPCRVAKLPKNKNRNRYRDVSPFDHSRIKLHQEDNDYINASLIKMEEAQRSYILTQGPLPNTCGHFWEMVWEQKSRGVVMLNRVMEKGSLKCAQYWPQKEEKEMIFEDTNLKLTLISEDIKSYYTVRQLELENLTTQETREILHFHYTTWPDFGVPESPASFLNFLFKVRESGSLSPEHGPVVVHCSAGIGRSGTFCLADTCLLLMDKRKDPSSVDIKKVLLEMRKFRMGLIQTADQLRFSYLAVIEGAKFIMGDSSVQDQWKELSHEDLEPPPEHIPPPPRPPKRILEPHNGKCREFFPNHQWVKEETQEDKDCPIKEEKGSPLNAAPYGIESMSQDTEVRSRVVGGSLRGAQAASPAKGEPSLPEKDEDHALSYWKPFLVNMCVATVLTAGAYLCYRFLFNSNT

[5] = tested on: PC-12; experiment: Neuroprotective activity against glutamate-induced rat PC12 cell death at 10 uM pretreated for 24 hrs before glutamate challenge after 24 hrs by MTT assay; assay type: functional, cell-based
[6] = tested on: A2780; experiment: Cytotoxicity against human A2780 cells after 96 hrs by MTT assay; assay type: functional, cell-based
[7] = Homo sapiens, A2780, 96 h, read-out: IC50
[8] = Human immunodeficiency virus 1, NL4-3, HEK-293T, 48 h, read-out: IC50

SMILES | IC50 ([1]; 293t) | Activity [2] | Activity [3] | Activity [4] | Activity [5] | IC50 [6, 7] | IC50 ([6]; a2780) | IC50 [1, 8]
CC(C)=C[C@@H]1OC(=O)[C@H](/C=C/C/C(C)=C/CCC2=CC(=O)OC2)[C@@H]1O [HETEROPLEXISOLIDE D] | Not Active | inactive | inactive | inactive | inactive | 4370 nM |  | 
C=C(CC/C=C1\C[C@@H](C=C(C)C)OC1=O)C(O)CCC1=CC(=O)OC1 (stereo not given in full) [HETEROPLEXISOLIDE B] | Not Active | inactive | inactive | inactive | inactive |  | Not Active | 
C/C=C(/C)C(=O)OC/C=C/c1cc(OC)c(OC(=O)[C@@H](C)CC)c(OC)c1 | Not Active | inactive | inactive | inactive | inactive |  | Not Active | 
C/C=C(/C)C(=O)OC/C=C/c1cc(OC)c(OC)c(OC)c1 | Not Active | inactive | inactive | inactive | inactive |  | Not Active | 
C/C1=C/CC(C)(C)[C@@H]2CC[C@@](C)(O)/C2=C/C1=O | Not Active | inactive | inactive | inactive | inactive |  | Not Active | 
C/C=C(/C)C(=O)OC/C=C/c1cc(OC)c(OC(=O)/C(C)=C\C)c(OC)c1 |  | inactive | inactive | inactive | inactive |  | Not Active | 4040 nM
C[C@]12C[C@@H](c3ccoc3)OC(=O)[C@@H]1CC[C@@]13COC(=O)[C@@H]1C=CC(=O)[C@H]23 [8-EPIRHYNCHOSPERIN A] | Not Active | inactive | inactive | inactive | inactive |  | Not Active | 
CC[C@@]1(O)C(=O)OCc2c1cc1n(c2=O)Cc2cc3ccccc3nc2-1 [CAMPTOTHECIN] |  |  |  |  |  | 280 nM |  | 
Cc1cn([C@H]2C[C@H](N=[N+]=[N-])[C@@H](CO)O2)c(=O)[nH]c1=O [ZIDOVUDINE] |  |  |  |  |  |  |  | 48 nM
CC(=O)CC/C=C1\C[C@@H](C=C(C)C)OC1=O [HETEROPLEXISOLIDE E] | Not Active | inactive | inactive | inactive | inactive |  | Not Active | 
CC(C)=C[C@@H]1C/C(=C\CC/C(C)=C/CCC2=CC(=O)OC2)C(=O)O1 [HETEROPLEXISOLIDE A] | Not Active | inactive | inactive | inactive | inactive |  | Not Active | 
COc1ccc(C(C)=O)cc1C(=O)CC(C)(C)O | Not Active | inactive | inactive | inactive | inactive |  | Not Active | 
C/C1=C/CC(C)(C)[C@@H]2CC[C@](C)(O)/C2=C/C1=O | Not Active | inactive | inactive | inactive | inactive |  | Not Active | 
CCOC(C)(C)CC(=O)c1cc(C(C)=O)ccc1OC | Not Active | inactive | inactive | inactive | inactive |  | Not Active | 
CC(C)=C[C@@H]1OC(=O)/C(=C/CC/C(C)=C/CCC2=CC(=O)OC2)[C@@H]1O [HETEROPLEXISOLIDE C] | Not Active | inactive | inactive | inactive | inactive |  | Not Active | 
